{
  "source": "ChEMBL document CHEMBL2331340",
  "about": "“Novel antitumor indolizino[6,7-b]indoles with multiple modes of action: DNA cross-linking and topoisomerase I and II inhibition” (J Med Chem, 2013)",
  "key": {"[1]": {"target": "DNA topoisomerase 2-alpha (Homo sapiens) (UniProt P11388)", "sequence (P11388 whole entry)": "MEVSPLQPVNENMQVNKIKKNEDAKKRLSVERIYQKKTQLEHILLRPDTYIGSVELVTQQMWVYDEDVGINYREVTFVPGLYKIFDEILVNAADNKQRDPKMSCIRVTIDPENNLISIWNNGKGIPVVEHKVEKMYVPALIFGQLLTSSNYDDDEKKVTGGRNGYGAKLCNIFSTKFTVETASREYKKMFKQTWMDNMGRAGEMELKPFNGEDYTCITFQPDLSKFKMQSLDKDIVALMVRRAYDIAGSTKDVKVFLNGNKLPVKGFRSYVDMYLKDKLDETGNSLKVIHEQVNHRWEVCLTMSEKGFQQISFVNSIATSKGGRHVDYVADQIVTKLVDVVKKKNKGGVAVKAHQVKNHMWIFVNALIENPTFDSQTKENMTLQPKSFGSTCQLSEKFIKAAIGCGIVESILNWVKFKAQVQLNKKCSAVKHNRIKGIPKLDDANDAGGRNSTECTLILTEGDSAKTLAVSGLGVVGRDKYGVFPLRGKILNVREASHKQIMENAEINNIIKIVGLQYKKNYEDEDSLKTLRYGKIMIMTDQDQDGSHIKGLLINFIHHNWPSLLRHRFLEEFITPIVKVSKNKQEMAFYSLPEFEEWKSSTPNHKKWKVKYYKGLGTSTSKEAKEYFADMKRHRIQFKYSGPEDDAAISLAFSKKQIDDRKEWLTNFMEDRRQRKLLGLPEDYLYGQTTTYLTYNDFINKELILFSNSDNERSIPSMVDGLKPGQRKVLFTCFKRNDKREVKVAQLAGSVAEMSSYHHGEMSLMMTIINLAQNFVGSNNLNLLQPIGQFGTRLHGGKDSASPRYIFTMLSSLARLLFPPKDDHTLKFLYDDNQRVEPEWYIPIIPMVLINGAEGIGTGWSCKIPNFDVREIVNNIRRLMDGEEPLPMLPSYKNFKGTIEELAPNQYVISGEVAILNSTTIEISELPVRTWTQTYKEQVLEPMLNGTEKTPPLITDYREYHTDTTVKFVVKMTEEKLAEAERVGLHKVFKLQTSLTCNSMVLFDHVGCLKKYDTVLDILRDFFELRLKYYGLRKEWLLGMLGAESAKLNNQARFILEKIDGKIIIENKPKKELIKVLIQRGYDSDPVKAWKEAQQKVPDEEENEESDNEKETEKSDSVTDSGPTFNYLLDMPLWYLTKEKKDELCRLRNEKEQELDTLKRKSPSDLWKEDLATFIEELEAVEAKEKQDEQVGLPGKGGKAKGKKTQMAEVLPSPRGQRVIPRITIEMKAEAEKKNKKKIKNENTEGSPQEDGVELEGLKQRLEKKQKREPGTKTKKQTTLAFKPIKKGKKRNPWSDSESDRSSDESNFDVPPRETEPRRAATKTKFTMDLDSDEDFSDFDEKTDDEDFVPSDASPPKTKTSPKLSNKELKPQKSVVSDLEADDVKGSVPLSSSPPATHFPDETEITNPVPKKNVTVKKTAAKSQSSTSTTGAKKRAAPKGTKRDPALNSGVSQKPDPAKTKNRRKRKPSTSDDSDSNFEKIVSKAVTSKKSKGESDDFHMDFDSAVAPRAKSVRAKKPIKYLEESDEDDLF", "details": "50 to 200 uM"}, "Mus musculus [2]": {"system": "Mus musculus", "assay": "Toxicity in nude mouse xenografted with human HT-29 cells assessed as body weight loss at 60 mg/kg, iv tid administered 2 days measured for 20 days", "assay_type": "organism-based", "set-up": "dose 60 mg/kg, route intravenous", "details": "in vivo, 480 h"}, "A549 [3]": {"system": "A549", "assay": "Antitumor activity against human A549 cells xenografted in nude mouse assessed as tumor growth inhibition at 60 mg/kg, iv tid administered 2 days measured on day 20 relative to vehicle-treated control", "assay_type": "functional", "details": "read-out: TGI"}, "HT-29 [4]": {"system": "HT-29", "assay": "Antitumor activity against human HT-29 cells xenografted in nude mouse assessed as tumor growth inhibition at 60 mg/kg, iv tid administered 2 days measured on day 22", "assay_type": "functional, organism-based", "set-up": "dose 60 mg/kg"}, "HT-29 [5]": {"system": "HT-29", "assay": "Antitumor activity against human HT-29 cells xenografted in nude mouse assessed as tumor growth inhibition at 60 mg/kg, iv tid administered 2 days measured on day 20", "assay_type": "functional, organism-based", "set-up": "dose 60 mg/kg"}, "Mus musculus [6]": {"system": "Mus musculus", "assay": "Toxicity in nude mouse xenografted with human A549 cells assessed as body weight loss at 60 mg/kg, iv tid administered 2 days measured for 20 days", "assay_type": "organism-based", "set-up": "dose 60 mg/kg, route intravenous", "details": "in vivo, 480 h"}, "[7]": {"target": "T1, DNA topoisomerase 1 (Homo sapiens) (UniProt P11387)", "T1 sequence (whole entry)": "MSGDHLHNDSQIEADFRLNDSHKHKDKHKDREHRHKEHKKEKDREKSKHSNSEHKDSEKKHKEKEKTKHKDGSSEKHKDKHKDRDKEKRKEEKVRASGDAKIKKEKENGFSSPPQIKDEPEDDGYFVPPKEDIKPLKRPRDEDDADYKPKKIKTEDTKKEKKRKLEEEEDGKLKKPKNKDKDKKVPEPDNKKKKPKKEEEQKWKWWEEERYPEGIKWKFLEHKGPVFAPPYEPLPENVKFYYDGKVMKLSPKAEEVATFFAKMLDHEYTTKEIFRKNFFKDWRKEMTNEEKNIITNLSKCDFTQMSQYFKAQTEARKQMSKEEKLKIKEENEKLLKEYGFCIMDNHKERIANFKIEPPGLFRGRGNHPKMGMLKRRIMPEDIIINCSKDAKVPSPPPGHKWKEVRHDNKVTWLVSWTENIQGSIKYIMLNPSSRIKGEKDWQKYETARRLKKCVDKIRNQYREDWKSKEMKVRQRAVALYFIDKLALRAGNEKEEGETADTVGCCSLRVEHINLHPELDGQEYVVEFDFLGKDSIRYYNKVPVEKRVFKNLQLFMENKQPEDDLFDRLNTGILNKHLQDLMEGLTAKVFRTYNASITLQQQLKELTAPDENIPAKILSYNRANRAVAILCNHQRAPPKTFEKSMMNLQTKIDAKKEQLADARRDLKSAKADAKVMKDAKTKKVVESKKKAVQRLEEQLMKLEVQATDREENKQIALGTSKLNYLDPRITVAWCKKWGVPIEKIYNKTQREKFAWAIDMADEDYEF", "assay": "Inhibition of DNA topoisomerase 1 (unknown origin)-mediated relaxation of supercoiled pHOT DNA at 25 to 100 uM after 30 to 45 mins by agarose gel electrophoresis", "outline": "(§1)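 Supercoiled pHOT DNA (200 ng) and compound in 10 mM Tris-HCl pH 7.9 with 1 mM EDTA at 37 °C. Reaction started with 1 unit topo I, run 30−45 min, stopped with 10% SDS. Products separated on 1% agarose at 50 V for 90 min and stained with ethidium bromide.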"}, "[8]": {"target": "T1, DNA topoisomerase 1 (Homo sapiens)", "assay": "Inhibition of DNA topoisomerase 1 (unknown origin)-mediated relaxation of supercoiled pHOT DNA at 25 to 200 uM after 30 to 45 mins by agarose gel electrophoresis", "outline": "as §1"}, "[9]": {"assay": "Cytotoxicity against human CL141T cells after 72 hrs by Alamar blue assay", "assay_type": "functional, cell-based", "outline": "(§2)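 Cells exposed to compound for 72 h, then Alamar blue added with a further 10−12 h at 37 °C and a spectrophotometric read. IC50 from six or seven concentrations by median-effect analysis; mean ± STDEV, n = 3. CL141T is a line derived from a patient lung tumor passaged as a SCID mouse xenograft.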"}, "[10]": {"assay": "Cytotoxicity against human MES-SA cells after 72 hrs by Presto Blue assay", "assay_type": "functional, cell-based", "outline": "(§3)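 MES-SA and doxorubicin-resistant MES-SA/dx5 cells exposed for 72 h, then PrestoBlue added for 3 h at 37 °C, absorbance read at 570 and 600 nm. IC50 by median-effect analysis of six or seven concentrations; mean ± STDEV of three to six independent experiments.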"}, "[11]": {"assay": "Cytotoxicity against human OECM1 cells after 72 hrs by Alamar blue assay", "assay_type": "functional, cell-based", "details": "OECM1, 72 h", "outline": "as §2"}, "[12]": {"assay": "Resistance factor, ratio of IC50 for human KB-VIN10 cells to IC50 for human KB cells", "assay_type": "functional"}, "[13]": {"assay": "Cytotoxicity against human KB-VIN10 cells after 72 hrs by Alamar blue assay", "details": "KB-VIN10, 72 h"}, "[14]": {"assay": "Cytotoxicity against human HEL299 cells", "assay_type": "cell-based", "details": "HEL 299"}, "MES-SA": {"system": "MES-SA", "assay": "Resistance factor, ratio of IC50 for human MES-SA/Dx5 cells to IC50 for human MES-SA cells", "assay_type": "functional"}, "HCT-116": {"system": "HCT-116", "assay": "Cytotoxicity against human HCT116 cells after 72 hrs by Alamar blue assay", "assay_type": "functional, cell-based", "details": "HCT-116, 72 h", "outline": "as §2"}, "A549 [15]": {"system": "A549", "assay": "Cytotoxicity against human A549 cells after 72 hrs by Alamar blue assay", "assay_type": "functional, cell-based", "details": "A549, 72 h", "outline": "as §2"}, "PC-3": {"system": "PC-3", "assay": "Cytotoxicity against human PC3 cells after 72 hrs by Alamar blue assay", "assay_type": "functional, cell-based", "details": "PC-3, 72 h", "outline": "as §2"}, "MX1": {"system": "MX1", "assay": "Cytotoxicity against human MX1 cells after 72 hrs by SRB assay", "assay_type": "functional, cell-based", "details": "MX1, 72 h"}, "[16]": {"assay": "Cytotoxicity against human MES-SA/Dx5 cells after 72 hrs by Presto Blue assay", "assay_type": "functional, cell-based", "details": "MES-SA/Dx5, 72 h", "outline": "as §3"}, "KB": {"system": "KB", "assay": "Cytotoxicity against human KB cells after 72 hrs by Alamar blue assay"}, "HT-29 [17]": {"system": "HT-29", "assay": "Cytotoxicity against human HT-29 cells after 72 hrs by Alamar blue assay", "assay_type": "functional, cell-based", "details": "HT-29, 72 h", "outline": "as §2"}, "[18]": {"target": "DNA topoisomerase 2-alpha (Homo sapiens) (UniProt P11388)", "assay": "Inhibition of DNA topoisomerase 2 (unknown origin)-mediated relaxation of supercoiled pHOT DNA after 30 to 45 mins by agarose gel electrophoresis", "outline": "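Supercoiled pHOT DNA (125 ng) with compound in buffer stated as 0.5 M Tris-HCl pH 8.0, 1.5 M NaCl, 100 mM MgCl2, 5 mM DTT, 300 μg/mL BSA, 20 mM ATP, at 37 °C. Methods state 6 units topo II, figure legend 5 units; 30−45 min, SDS stop. Products run on 1% agarose and stained with ethidium bromide.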"}, "CCRF-CEM": {"system": "CCRF-CEM", "assay": "Cytotoxicity against human CCRF-CEM cells after 72 hrs by XTT assay", "assay_type": "functional, cell-based", "outline": "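CCRF-CEM T-ALL cells incubated with compound for 72 h. XTT with phenazine methosulfate then added for 6 h at 37 °C, absorbance read at 450 and 630 nm. IC50 from six or seven concentrations by median-effect analysis; mean ± STDEV, n = 3.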"}},
  "note": "Activity calls are given as the source filed them. The rule behind the calls is not given here.",
  "data": [
    {"smiles": "COc1cc([C@@H]2c3cc4c(cc3[C@@H](O[C@@H]3O[C@@H]5CO[C@@H](C)O[C@H]5[C@H](O)[C@H]3O)[C@H]3COC(=O)[C@H]23)OCO4)cc(OC)c1O", "values": [
      {"measurement": "inhibition", "setting": "[1]", "value": "Active"}
    ]},
    {"smiles": "CCc1c2c(nc3ccc(OC(=O)N4CCC(N5CCCCC5)CC4)cc13)-c1cc3c(c(=O)n1C2)COC(=O)[C@]3(O)CC", "note": "[IRINOTECAN]", "values": [
      {"measurement": "Activity", "setting": "Mus musculus [2]", "value": "Toxic"},
      {"measurement": "inhibition in vivo at 60 mg/kg", "setting": "A549 [3]", "value": 50, "unit": "%"},
      {"measurement": "TGI", "setting": "HT-29 [4]", "value": "inactive"},
      {"measurement": "TGI", "setting": "HT-29 [5]", "value": "Active"},
      {"measurement": "Activity", "setting": "Mus musculus [6]", "value": "Toxic"},
      {"measurement": "inhibition", "setting": "[7]", "value": "Active"}
    ]},
    {"smiles": "CCNC(=O)OCc1c(COC(=O)NCC)c2n(c1C)Cc1c(c3ccccc3n1C)C2", "values": [
      {"measurement": "inhibition", "setting": "[8]", "value": "Active"},
      {"measurement": "IC50", "setting": "[9]", "value": 2840, "unit": "nM"},
      {"measurement": "IC50", "setting": "[10]", "value": 780, "unit": "nM"},
      {"measurement": "IC50", "setting": "[11]", "value": 1900, "unit": "nM"},
      {"measurement": "Ratio IC50", "setting": "[12]", "value": 0.94},
      {"measurement": "IC50", "setting": "[13]", "value": 2600, "unit": "nM"},
      {"measurement": "IC50", "setting": "[14]", "value": 15500, "unit": "nM"},
      {"measurement": "Ratio IC50", "setting": "MES-SA", "value": 0.36},
      {"measurement": "IC50", "setting": "HCT-116", "value": 2330, "unit": "nM"},
      {"measurement": "IC50", "setting": "A549 [15]", "value": 4830, "unit": "nM"},
      {"measurement": "IC50", "setting": "PC-3", "value": 4110, "unit": "nM"},
      {"measurement": "IC50", "setting": "MX1", "value": 460, "unit": "nM"},
      {"measurement": "IC50", "setting": "[16]", "value": 280, "unit": "nM"},
      {"measurement": "IC50", "setting": "KB", "value": 2750, "unit": "nM"},
      {"measurement": "IC50", "setting": "HT-29 [17]", "value": 11300, "unit": "nM"},
      {"measurement": "inhibition", "setting": "[18]", "value": "Dose-dependent effect"},
      {"measurement": "IC50", "setting": "CCRF-CEM", "value": 40, "unit": "nM"}
    ]}
  ]
}
